Only some compounds are listed: those with a hit (about 4.4% of all), similar ones and a draw of the others.
SENP1 FRET inh: human SENP1 catalytic domain inhibitors, primary screen, biochemical, FRET, uHTS | inhibition, % at 10 µM | hit rate 0.21% among 360,000 | recombinant SENP1 catalytic domain, CyPet-SUMO1-YPet FRET cleavage | Sentrin-specific protease 1 (Homo sapiens), Q9P0U3;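 active = inhibition at least 30% at 10 µM, raw YFP signal under a set limit, fluorescence ratio 0.5 to 1.5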;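 note: 0% = enzyme with DMSO and 100% = no enzyme wells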
Target sequence (Q9P0U3 419-644 limits assumed): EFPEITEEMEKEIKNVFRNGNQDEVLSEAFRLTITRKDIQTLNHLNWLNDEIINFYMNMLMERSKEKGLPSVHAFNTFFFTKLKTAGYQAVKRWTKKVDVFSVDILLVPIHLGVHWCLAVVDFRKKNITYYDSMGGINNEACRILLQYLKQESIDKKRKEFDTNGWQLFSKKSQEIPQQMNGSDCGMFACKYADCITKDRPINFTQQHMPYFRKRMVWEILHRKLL
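System: Recombinant human SENP1 catalytic domain, His6-tagged | Incubation: Enzyme reaction for 50 min at room temperature, dark | Medium: Tris pH 8 with BME, BSA, NP40 and catalase | Also added: 25 nM SUMO1 FRET substrate | Compound: 10 µM single point, 0.5% DMSO | Measured by: FRET fluorescence in CFP and YFP emission channels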
MPTP inh: mitochondrial permeability transition pore inhibitors, primary screen, biochemical, isolated mouse mitochondria, absorbance; Ca2+ swelling absorbance, 30 min; inhibition, % at 10 µM; hit rate 1.4% among 360,000;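 active = inhibition of 50% or more, scaled per plate between neutral and stimulator controls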;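 note: 0% = DMSO wells given calcium and 100% = 1 mM EGTA wells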
EBI2 antag: EBI2 receptor antagonists, beta-arrestin recruitment, primary screen, cell-based, luminescence, 7a,25-OHC stimulation, uHTS; G-protein coupled receptor 183 (Homo sapiens), P32249; 7a,25-OHC stimulated; inhibition, % at 5 µM; hit rate 0.81% among 360,000; AID 651636, 2012; in the data active = inhibition above about 38%;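 note: enzyme fragment complementation signal reports receptor beta-arrestin coupling in cells; 0% = agonist plus DMSO wells and 100% = wells without agonist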
Target sequence (P32249 whole entry, looked up, the tested form may be a part): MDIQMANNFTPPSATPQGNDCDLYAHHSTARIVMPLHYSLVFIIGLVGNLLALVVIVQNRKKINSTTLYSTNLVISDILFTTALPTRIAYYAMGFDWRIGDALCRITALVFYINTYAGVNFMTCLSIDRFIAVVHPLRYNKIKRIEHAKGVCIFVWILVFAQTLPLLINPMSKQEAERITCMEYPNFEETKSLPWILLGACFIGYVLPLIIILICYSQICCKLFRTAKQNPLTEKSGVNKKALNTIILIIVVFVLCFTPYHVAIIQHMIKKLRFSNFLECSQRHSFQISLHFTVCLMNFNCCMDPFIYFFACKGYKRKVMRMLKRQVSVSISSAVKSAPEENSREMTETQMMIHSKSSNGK
GRIN3A LBD mod: binders of NR3A ligand-binding domain, primary screen, biophysical, differential scanning fluorimetry, uHTS; NR3A LBD differential scanning fluorimetry, Tm shift; 0% = protein alone, 100% = glycine-bound protein; Tm shift relative to glycine control, % at 25 µM; hit rate 2.5% among 340,000;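 active = melting temperature shift of at least 10% of the positive control shift, at one fixed dose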
Starred values were filed as active, the others as inactive; / = not tested or not shown.

SMILES	SENP1 FRET inh	MPTP inh	EBI2 antag	GRIN3A LBD mod
Cc1ccc(NC(=O)C2=C(O)c3ccccc3N(C)S2(=O)=O)cc1	-2.0	-0.4	-4.1	-6.6
O=C(NC(=S)Nc1cccc2c(O)cccc12)c1ccccc1[N+](=O)[O-]	-1.2	-0.4	-4.5	33.6*
Cc1noc(NS(=O)(=O)c2ccc(NC(=O)CCN3C(=O)c4ccccc4C3=O)cc2)c1C	2.4	-0.7	6.7	14.1*
Cc1[nH]n(-c2ccccc2)c(=O)c1C1(C(F)(F)F)C(=O)N(c2ccccc2)C2=C1C(=O)CC(C)(C)C2 (stereo not drawn)	-1.1	-1.4	-2.3	12.7*
Cc1ccc(NC(=O)CNC(=O)c2cccs2)c(O)c1	0.9	0.5	4.5	-1.7
Cc1ccc(CN2C(=O)c3ccccc3NC2c2cc(Br)ccc2O)cc1 (stereo not drawn)	-1.0	23.2	14.2	21.7*
COc1cc2ncc(S(=O)(=O)c3ccccc3)c(N3CCCC(C)C3)c2cc1OC (stereo not drawn)	3.3	0.0	25.6	14.8*
CCn1nc(C)cc1-c1n[nH]c(=S)n1N	-0.1	-10.4	-8.9	1.4
C(=N\Nc1nc2ccccc2[nH]1)/c1c[nH]c2ccccc12	-3.3	39.0	14.9	15.2*
CCC(C)(C)NC(=O)CN(C(=O)C(=O)Nc1ccc2c(c1)OCCO2)C1CC1	0.2	0.3	7.9	1.1
Cc1cc(C(=O)Nc2ccc(OCc3ccccc3)cc2)c(C)o1	-1.8	0.4	3.2	18.7*
O=C(Nc1ccc(F)cc1)C1CC2CCC1C2 (stereo not drawn)	2.5	2.0	2.7	-1.4
COc1ccccc1OC(C)C(=O)O (stereo not drawn)	0.8	-1.3	-0.5	12.7*
CSc1cccc(N2CC(C(=O)NCCC3=CCCCC3)CC2=O)c1 (stereo not drawn)	-1.6	-1.0	4.9	-1.6
COc1cc(NC(=O)CN2CCN(c3ccccc3F)CC2)c(C)cc1[N+](=O)[O-]	1.5	4.0	-7.6	14.8*
Cc1cc([N+](=O)[O-])ccc1NC(=O)CSc1nnc(C)n1C	1.8	0.4	-4.8	0.2
CCOc1ccc2nc(NC(=O)CSc3ccc(Cl)cc3)sc2c1	-0.7	19.3	2.8	10.2*
CC(=O)c1ccc(OCC(O)CN(C)CCOc2ccc(Br)cc2)cc1 (stereo not drawn)	0.6	0.9	1.3	4.0
COc1cc(C2c3c([nH]c(=O)[nH]c3=O)Nc3ccc4ccccc4c32)ccc1O (stereo not drawn)	-4.7	-1.9	3.6	26.7*
O=C(/C=C/c1ccco1)NC(=S)Nc1nc(-c2ccc(Cl)cc2)cs1	-1.1	3.1	12.4	129.1*
CCOC(=O)c1nn(-c2ccccc2)cc1O	1.2	-0.6	-2.2	10.3*
CC(C)(C)C(=O)Nc1ccc(-c2csnn2)cc1	1.7	1.6	-10.4	-2.2
O=C(c1ccccc1)c1ccc(OCCCN2CCCC2)cc1	1.4	0.6	-2.6	-1.9
CCO[C@@H]1OC(C(=O)N2CCCCCCC2)=C[C@H](c2ccc(C(F)(F)F)cc2)[C@H]1CCCO	1.0	-0.9	14.5	0.8
CCc1ccc(NC(=S)Nc2cc(C(=O)O)ccc2N2CC3CC(C2)c2cccc(=O)n2C3)cc1 (stereo not drawn)	-2.0	-0.3	36.4	-10.5
SMILES	SENP1 FRET inh	MPTP inh	EBI2 antag	GRIN3A LBD mod
CCOc1cccc(-c2c(C(=O)N/N=C/c3cccnc3)nnn2-c2nonc2N)c1	0.8	0.3	-17.7	-1.6
O=C(NCc1ccco1)/C(=C/c1ccccc1F)NC(=O)c1ccccc1	2.9	-0.5	12.7	13.7*
Nc1ccc(C(=O)N/N=C/c2ccc(N3CCOCC3)s2)cc1	-39.5	-0.6	-12.1	11.4*
Cc1cccc2cc(C#N)c(SCC(=O)N3CC(=O)Nc4ccccc43)nc12	-9.2	-3.5	57.0*	-2.5
COc1ccc(C(=O)Nc2cc3c(cc2OC)CCCC3)cc1Br	0.0	1.0	28.5	11.4*
COc1ccc(/C=C2\SC(=S)N(CCCC(=O)Nc3ccc(O)cc3)C2=O)cc1	-14.9	15.0	-1.5	5.1
COC(=O)[C@]12CCCCC=C1N(Cc1ccccc1)C(=O)[C@H](CC(=O)N1CCN(C(=O)c3ccco3)CC1)C2	3.6	-2.1	3.0	/
CC(=O)Nc1ccc(/C=C/c2noc(-c3ccccc3O)n2)cc1	-5.7	1.3	25.1	11.9*
CC(OC(=O)c1ccccc1Oc1ccccc1)C(=O)NC1CC1 (stereo not drawn)	1.3	0.4	-5.3	-3.1
CCOc1ccc(Br)cc1C(=O)N/N=C/c1c[nH]c2ccccc12	-2.4	0.0	14.9	10.0*
Cc1ccc(NC(=O)C(c2ccccc2)C2CCCC2)cc1 (stereo not drawn)	2.2	45.6	6.9	-1.8
O=[N+]([O-])c1ccc(O)c(/C=N/n2cnnc2)c1	-6.9	3.6	-9.1	3.5
COc1ccc(/C=N/NC(=O)c2cc(-c3ccc4c(c3)OCO4)n[nH]2)cc1OC	-4.1	-2.9	-12.2	25.3*
O=C(N/N=C/c1c[nH]c2ccc(Br)cc12)c1ccccn1	-0.7	-3.6	-22.2	10.2*
COC(=O)c1cc(NC(=O)COC(=O)CCc2c[nH]c3ccccc23)cc(C(=O)OC)c1	2.6	-0.9	4.7	10.7*
O=C(c1ccc2nc[nH]c2c1)N1CCN(c2cccc(C(F)(F)F)c2)CC1	-3.3	-0.7	-32.5	-1.3
CC(=O)NC(Cc1cc(C)ccc1C)C(=O)N1CCN(C(=O)c2ccc([N+](=O)[O-])cc2)CC1 (stereo not drawn)	0.3	1.9	-2.7	-0.8
Cc1ccccc1C(=O)N1CCC(C(=O)Nc2sccc2C(N)=O)CC1	-1.0	0.5	-15.4	-0.3
C=CCn1c(SCC(=O)O)nc2sc(CC)cc2c1=O	-0.7	0.5	-11.1	0.0
Cc1cc(C)n(-c2ccc(Cl)c(Cl)c2)n1	1.8	-0.1	14.0	0.0
O=C1c2cc(S(=O)(=O)NCCO)ccc2-c2ccc(S(=O)(=O)NCCO)cc21	5.3	-0.2	-12.2	-0.1
O=C(N/N=C/c1ccc2c(c1)OCO2)c1ccc2c(c1)OCCO2	-0.3	-0.6	3.6	2.9
C=C1C(=O)O[C@H]2C[C@H]1[C@@H](OC(C)=O)C/C(C)=C/CC/C(C)=C\CC[C@]2(C)O	-1.1	-0.9	51.6*	-0.7
Cc1ccc(Cc2c(-c3ccc(F)cc3)nc3c(C)cc(Br)cn23)cc1	40.5*	0.7	-3.3	/
COc1ccc(C(C(=O)NCC2CCCO2)N(C(=O)CNC(=O)c2cccs2)c2ccccc2C)cc1OC (stereo not drawn)	-0.4	-1.0	-6.4	-1.4
O=C(NCc1ccncc1)c1ccc(OCc2ccccc2)cc1	3.6	0.8	8.1	-1.6
C#CCOCCOCCOCCNc1nc(N2CCN(C(=O)[C@H](C(C)C)n3cc(CCO)nn3)CC2)nc(N2CCN(C(=O)[C@H](CCCCN)n3cc(CCCC)nn3)CC2)n1	0.8	3.0	3.8	-0.9
Cc1ccc(C(=O)NCCc2nnc3ccc(SCC(=O)Nc4cc(C)on4)nn23)cc1	0.8	0.4	-3.8	0.5
